Laboratory results taken from ChEMBL document CHEMBL1240360, “TMC278, a next-generation nonnucleoside reverse transcriptase inhibitor (NNRTI), active against wild-type and NNRTI-resistant HIV-1” (Antimicrob Agents Chemother, 2010).

How the values were obtained:
[1] = tested on: MT4; experiment: Cytotoxicity against human MT4 cells by cell based assay
Outline: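 Cytotoxicity in MT4 cells from cell-based assays gave a 50% cytotoxic concentration, reported as a median with first- to third-quartile values over the stated number of experiments.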

[2] = tested on: Human immunodeficiency virus 2; experiment: Antiviral activity against Human immunodeficiency virus 2 ROD infected in human MT4 cells assessed as reduction in virus induced cytopathicity; type: functional, organism-based; conditions: Human immunodeficiency virus 2, ISOLATE ROD
Outline: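 MT4 cells (1.5 × 10^5/ml) infected with HIV (MOI 0.01) were added to serial compound dilutions and incubated 5 days at 37°C in 5% CO2. Protection from virus-induced cell death was read by MTT tetrazolium colorimetry, giving an EC50 in micromolar.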

[3] = tested on: Human immunodeficiency virus 1; experiment: Antiviral activity against Human immunodeficiency virus 1 subtype (H) infected in human MT4 cells assessed as reduction in virus induced cytopathicity; type: functional, organism-based
Outline: (§1)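 Recombinant viruses were made by recombining patient-derived HIV-1 RT-PR sequences into an RT-PR-deleted HXB2 proviral clone transfected into MT4 cells. Subtype was assigned from PR/RT sequence by Smith-Waterman alignment to HXB2. MT4 cells (1.5 × 10^5/ml) were infected at MOI 0.01 with serially diluted compound for 5 days at 37°C. Viability was read by MTT and EC50 derived.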

[4] = tested on: Human immunodeficiency virus 1; experiment: Antiviral activity against Human immunodeficiency virus 1 subtype G infected in human MT4 cells assessed as reduction in virus induced cytopathicity; type: functional, organism-based; outline: as §1
[5] = tested on: Human immunodeficiency virus 1; experiment: Antiviral activity against Human immunodeficiency virus 1 subtype D infected in human MT4 cells assessed as reduction in virus induced cytopathicity; type: functional, organism-based; outline: as §1
[6] = tested on: Human immunodeficiency virus 1; experiment: Antiviral activity against Human immunodeficiency virus 1 subtype F1 infected in human MT4 cells assessed as reduction in virus induced cytopathicity; type: functional, organism-based; conditions: Human immunodeficiency virus 1, subtype F1, MT4; outline: as §1
[7] = tested on: Human immunodeficiency virus 1; experiment: Antiviral activity against Human immunodeficiency virus 1 subtype C infected in human MT4 cells assessed as reduction in virus induced cytopathicity; type: functional, organism-based; outline: as §1
[8] = tested on: Human immunodeficiency virus 1; experiment: Antiviral activity against Human immunodeficiency virus 1 subtype BG infected in human MT4 cells assessed as reduction in virus induced cytopathicity; type: functional, organism-based; outline: as §1
[9] = tested on: Human immunodeficiency virus 1; experiment: Antiviral activity against Human immunodeficiency virus 1 subtype AG infected in human MT4 cells assessed as reduction in virus induced cytopathicity; type: functional, organism-based; outline: as §1
[10] = tested on: Human immunodeficiency virus 1; experiment: Antiviral activity against Human immunodeficiency virus 1 subtype AE infected in human MT4 cells assessed as reduction in virus induced cytopathicity; type: functional, organism-based; outline: as §1
[11] = tested on: Human immunodeficiency virus 1; experiment: Antiviral activity against Human immunodeficiency virus 1 subtype A1 infected in human MT4 cells assessed as reduction in virus induced cytopathicity; type: functional, organism-based; conditions: Human immunodeficiency virus 1, subtype A1, MT4; outline: as §1
[12] = tested on: Human immunodeficiency virus 1; experiment: Antiviral activity against Human immunodeficiency virus 1 3B infected in human MT4 cells assessed as reduction in virus induced cytopathicity; type: functional, organism-based
Outline: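 MT4 cells (1.5 × 10^5/ml) infected with HIV-1 IIIB at MOI 0.01 and added to serially diluted compound. Cultures incubated 5 days at 37°C under 5% CO2. Cell viability, as protection from virus-induced killing, read by MTT tetrazolium colorimetry. EC50 reported as median with first to third quartiles over n experiments.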

Work on Cc1ccnc2c1NC(=O)c1cccnc1N2C1CC1 [NEVIRAPINE] yielded an Activity [1] greater than 32 µM, an EC50 [2] greater than 31200 nM and an EC50 [3] of 34.1 nM. It also gave an EC50 [4] of 24.6 nM, an EC50 [5] of 24.2 nM and an EC50 [6] of 14.9 nM. It also gave an EC50 [7] of less than 4.88 nM, an EC50 [8] of 26 nM and an EC50 [9] of 14.4 nM. For the same molecule, the EC50 [10] was 8.94 nM, the EC50 [11] was 9.32 nM and the EC50 [12] was 34.1 nM.
